Consider twelve compounds from ChEMBL document CHEMBL1132598, “Synthesis, corticotropin-releasing factor receptor binding affinity, and pharmacokinetic properties of triazolo-, imidazo-, and pyrrolopyrimidines and -pyridines” (J Med Chem, 1999).

In general, clearance refers to a measure of how efficiently the substance is removed, as volume per time. For orientation: bioavailability means the share of a dose that reaches the circulation, judged against a reference dose that is usually intravenous. One may read the Cmax as the maximum level reached in the sampled fluid or tissue. Usually Tmax stands for the time from dosing to the highest level. What is called half-life is the time needed for the level to fall by half in the phase considered. Low readings indicate rapid decline, high ones slow decline. One may read the Ki as the dissociation constant of the complex between target and ligand, obtained from inhibition or displacement.

The structures appear in SMILES notation.

Data set [1] in a line: The clearance was measured in dogs after intravenous administration of 1 mg/kg dose. Conditions: dog, in vivo. It counts as ADME, organism-based, Canis lupus familiaris. The arrangement: dose 1 mg/kg, route intravenous. In short, it runs like this: (§1)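 Dogs (n = 4–6) received 1 mg/kg iv in an ethanol/PEG-based cosolvent vehicle. Plasma was extracted liquid–liquid and quantified by LC/MS/MS. Clearance, steady-state volume and elimination half-life were derived from the concentration–time curves.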

The next data set deals with Canis familiaris. Description: The Plasma area under the compound concentration -time curve was measured in dogs after oral administration of 1 mg/kg dose. It counts as ADME, organism-based, Canis lupus familiaris. The arrangement: dose 1 mg/kg, route oral. Conditions: dog, in vivo.
Data set [2] is described as follows: Oral bioavailability in dog (dose 1 mg/kg). Conditions: in vivo. It counts as ADME, organism-based, Canis lupus familiaris.
Data set [3] is described as follows: Oral bioavailability in rat (dose 1 mg/kg). The data set is classed as ADME, organism-based. The settings on record: in vivo. In short, it runs like this:
(§2)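 Rats were given a single 1 mg/kg oral dose, as a 0.25% methylcellulose suspension or as a solution in EtOH/PG (20:80). Animals were sacrificed at 30 min and 1, 2, 4, 8 and 16 h, with blood collected into EDTA. Plasma was separated by centrifugation and extracted liquid–liquid. Analysis was by LC/MS/MS. Each value is a single determination or the average of two.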

Data set [4] can be described thus: The Peak plasma concentration was measured in dogs after oral administration of 1 mg/kg dose. Also noted: dose 1 mg/kg, route oral. The settings on record: dog. It counts as ADME, organism-based, Canis lupus familiaris.
The nature of data set [5]: The Peak plasma concentration was measured in rats after oral administration of 1 mg/kg dose. The data set is classed as ADME, organism-based. Also noted: dose 1 mg/kg, route oral. Conditions: rat. In a few lines:
as §2

A short description of data set [6]: The time reach to maximum Peak plasma concentration was measured in dogs after oral administration of 1 mg/kg dose. The arrangement: dose 1 mg/kg, route oral. Conditions: dog. The data set is classed as ADME, organism-based, Canis lupus familiaris.
The nature of data set [7]: The Elimination half-life was measured in dogs after intravenous administration of 1 mg/kg dose. The data set is classed as ADME, organism-based, Canis lupus familiaris. Also noted: dose 1 mg/kg, route intravenous. Conditions: dog, in vivo. In short, it runs like this:
as §1

Data set [8] is described as follows: The volume of distribution at steady state was measured in dogs after intravenous administration of 1 mg/kg dose. It counts as ADME, organism-based, Canis lupus familiaris. The arrangement: dose 1 mg/kg, route intravenous. The settings on record: dog, in vivo, read-out: Vss. In short, it runs like this: as §1
In another data set the test system is Rattus norvegicus. Description: The Plasma area under the compound concentration -time curve was measured in rats after oral administration of 1 mg/kg dose. The data set is classed as ADME, organism-based. Also noted: dose 1 mg/kg, route oral. Conditions: in vivo. In short, it runs like this:
as §2

Data set [9] can be described thus: The Brain concentration compared to plasma concentration in rats at steady state after intravenous infusion. Conditions: rat, brain and plasma, read-out: B/P.
Data set [10] has as its target T1, Corticotropin-releasing factor receptor 1 (Homo sapiens, UniProt P34998).
T1 sequence (P34998 whole entry): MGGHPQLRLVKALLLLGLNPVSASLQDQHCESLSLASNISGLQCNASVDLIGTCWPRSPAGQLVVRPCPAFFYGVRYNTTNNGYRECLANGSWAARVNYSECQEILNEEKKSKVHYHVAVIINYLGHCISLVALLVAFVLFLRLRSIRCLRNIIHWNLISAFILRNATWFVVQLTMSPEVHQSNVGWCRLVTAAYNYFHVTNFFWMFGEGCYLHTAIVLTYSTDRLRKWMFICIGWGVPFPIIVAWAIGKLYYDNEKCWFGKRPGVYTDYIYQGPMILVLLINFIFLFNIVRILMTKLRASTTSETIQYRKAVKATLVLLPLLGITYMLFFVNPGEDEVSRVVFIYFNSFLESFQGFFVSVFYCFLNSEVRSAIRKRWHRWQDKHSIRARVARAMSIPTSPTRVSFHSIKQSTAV
Nature of the data set: Binding affinity to recombinant human Corticotropin releasing factor receptor 1 (hCRF1) expressed in 293EBNA cells. It counts as cell-based.

Take `COCCN(CCOC)c1nc(C)nc2c1nnn2-c1ccc(C(C)C)cc1Br`: in data set [1], the clearance is 7.97 mL/min/kg. Moreover, the AUC T with Canis familiaris was found to be 0.914 µM·h; in the data set with Rattus norvegicus it was 0.098 µM·h. Besides, the F in data set [2] turned out to be 30.7%. The bioavailability in data set [3] is 17%. In addition, the Cmax in data set [4] was 308 nM; in data set [5] it was 30 nM. The Tmax in [6] worked out at 0.67 h. In data set [7], the half-life was 33.2 h. Besides, in data set [8], the Vd was determined as 15.6 L/kg. Moreover, in [9], the Kp came out at 0.6.

In [3], `CCC(COC)Oc1nc(C)nc2c1nnn2-c1ccc(C(C)C)cc1Br` (stereo not given) came in with a bioavailability of 6%. The Cmax in [5] was 5.9 nM. Also, in data set [10], the Ki was 1.9 nM. The same compound returned an AUC T in the data set with Rattus norvegicus of 0.021 µM·h.

`CCC(CCOC)Nc1nc(C)nc2c1ncn2-c1ccc(C(C)C)cc1Br` (stereo not given) yielded a bioavailability in [3] of 7%. In data set [5], this compound returned a Cmax of 19.9 nM. Moreover, the Ki in data set [10] turned out to be 8 nM. In addition, in the data set with Rattus norvegicus, the AUC T is 0.03 µM·h.

The compound `COCCN(Cc1ccccc1)c1nc(C)nc2c1nnn2-c1ccc(C(C)C)cc1Br` showed a clearance in data set [1] of 8.72 mL/min/kg. Further, the AUC T in the data set with Canis familiaris was found to be 0.366 µM·h; with Rattus norvegicus, 0.137 µM·h. Also, the results for the bioavailability in [2] and in data set [3] were 7.3% and 15.5%, respectively. Moreover, the values for the Cmax in data set [4] and in data set [5] were 39 nM and 12.5 nM, respectively. Also, in data set [6], the time to peak (Tmax) was 0.8 h. Further, in [7], the half-life was 46.7 h. In addition, in data set [8], the Vd is 24.7 L/kg. In addition, the inhibition constant (Ki) in data set [10] amounted to 5 nM. For the same compound, the Kp in data set [9] came to 0.2.

`CCCCN(CC)c1nc(C)nc2c1nnn2-c1ccc(C(C)C)cc1Br` gave a clearance in [1] of 9.25 mL/min/kg. The values for the AUC T in the data set with Canis familiaris and with Rattus norvegicus were 0.824 µM·h and 0.471 µM·h, respectively. Also, the figures for the bioavailability in data set [2] and in data set [3] were 18.4% and 26.5%, respectively. Moreover, the Cmax in [4] is 141 nM; in data set [5], 49.2 nM. Further, in data set [6], the Tmax was 1.25 h. This compound had a half-life in [7] of 26 h. Also, in data set [8], the Vd was determined as 7.54 L/kg. The inhibition constant Ki in data set [10] is 7.5 nM.

As to `CCC(COC)Nc1nc(C)nc2c1nnn2-c1ccc(C(C)C)cc1Br` (stereo in doubt; 4x), in data set [1], the clearance is 7.38 mL/min/kg. For the same compound, the AUC T stood at 3.14 µM·h with Canis familiaris and 0.146 µM·h with Rattus norvegicus. Besides, the bioavailability in data set [2] was 53.1%; in data set [3], 21%. For the same compound, the Cmax in [4] stood at 546 nM; in data set [5], 30.7 nM. Moreover, in data set [6], the Tmax came out at 0.5 h. The same compound gave a half-life in data set [7] of 19 h. Also, the Vd in data set [8] was found to be 10.1 L/kg. In addition, the inhibition constant (Ki) in data set [10] turned out to be 6.1 nM. In addition, in [9], the Kp was 0.6.

Consider `COCCCNc1nc(C)nc2c1nnn2-c1ccc(C(C)C)cc1Br`, for which the Ki in [10] was 291 nM.

Consider `COCCNc1nc(C)nc2c1ncn2-c1ccc(C(C)C)cc1Br`, for which the Ki in data set [10] is 210 nM.

With `COCC(Cc1ccccc1)Nc1nc(C)nc2c1nnn2-c1ccc(C(C)C)cc1Br` (stereo not given), the Ki in data set [10] came to 36.7 nM.

On to `CCC(CO)Nc1nc(C)nc2c1c(C)c(C)n2-c1c(C)cc(C)cc1C` (stereo not given), for which the inhibition constant (Ki) in data set [10] came to 27.3 nM.

Regarding `COCC(Cc1ccccc1)Nc1nc(C)nc2c1nnn2-c1c(C)cc(C)cc1C` (stereo not given), the Ki in [10] came out at 27.7 nM.

As to `CCCC(C)Nc1nc(C)nc2c1nnn2-c1c(C)cc(C)cc1C` (stereo not given), the Ki in data set [10] is 7.1 nM.
